MT stabilize HCS = microtubule stabilizers in HeLa cells, primary screen, imaging, high-content imaging; HeLa tubulin immunostaining HCS, 24 h; share of cells brighter than vehicle mean+2SD; % tubulin-high responders, % at 10 µM; 0.83% of 200,000 active; AID 2205, 2009;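 active = plate Z-score above 3 for both tubulin-high and condensed-nucleus cell shares, with cell loss under 80%, at 10 µM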;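 also: anti alpha tubulin signal scored within the nucleus-defined area of each cell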
RAM network inh = inhibitors of the yeast RAM network, primary screen, dse1pr::URA3 reporter, 5-FOA selection; 1.8% of 190,000 active; inhibition, % at 50 µM; S. cerevisiae dse1pr::URA3 reporter, 5-FOA growth OD615, 2 d; analog-sensitive cbk1-as2 kinase mutant strain; AID 868, 2007;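 active = inhibition above a set limit, 3 SD over mean compound inhibition, cut at about 8.4% in these data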;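 also: inhibition rescues growth on 5-FOA so higher OD means more RAM inhibition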
bCat nuc transl = modulators of beta-catenin nuclear translocation, primary screen, imaging, HeLa cells, immunofluorescence, high-content; nuclear translocation activity, % at 5 µM; 0.3% of 190,000 active;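 active = nuclear translocation activity above 50% at 5 µM, with a well cell count of 50 or more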;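 also: per-cell ratio of nuclear to cytoplasmic median beta-catenin stain intensity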
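System: HeLa cells, endogenous beta-catenin; compound dosing: 5 µM primary single dose, 0.1% DMSO, 0.02–20 µM confirmation series; incubation: 24 h compound exposure at 37°C, 5% CO2; signal: beta-catenin immunofluorescence imaging with DAPI; evaluation: % activation, nuclear-to-cytoplasmic median beta-catenin signal ratio per cell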
Yeast lifespan up = compounds extending yeast replicative lifespan, primary screen, S. cerevisiae, OD615; S. cerevisiae growth with nicotinamide; deaD strain in restrictive glucose medium; inhibition of the nicotinamide effect, % at 10 µM; 0.68% of 130,000 active; AID 775, 2007;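 active = inhibition above a set limit, placed 3 SD over the median of all compounds, cut at about 26% in these data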
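System: Modified budding yeast, DeaD strain | Buffer or medium: Restrictive glucose medium | Also added: 1.5 mM nicotinamide | Doses: 10 µM single point, 0.25% DMSO | Schedule: 48 h compound exposure at 30 °C, humidified | Detection: Absorbance at 615 nm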
BB579 growth dn = growth inhibitors of yeast BB579 in restrictive medium, primary screen, yeast lifespan-shortening project, S. cerevisiae; inhibition, % at 10 µM; AID 804, 2007; OD615, 48 h; 0.51% of 140,000 active;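 active = inhibition above a set limit, 3 SD over the mean compound inhibition, cut at about 44% in these data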
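Detection: OD615 turbidity measurement; Material: Saccharomyces cerevisiae DeaD strain BB579, replicative lifespan model yeast; Timing: 48 h exposure, 30 °C; Doses: single 10 µM dose; Medium: CSMM-D restrictive synthetic medium containing dextrose (glucose); Controls: amphotericin B at 10 µg/mL as positive control.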
HMGR II inh = inhibitors of E. faecalis class II HMGR, primary screen, biochemical, Enterococcus faecalis. inhibition, % at 10 µM. purified E. faecalis HMGR, NADPH absorbance 340 nm kinetic. 0.41% of 190,000 active;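 active = inhibition above a set limit, the median over all tested compounds plus 3 SD, cut at about 9.5% in these data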;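 also: enzyme runs in reverse so mevalonate oxidation gives rising NADPH absorbance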
Numbers stand for hits. Compounds with a hit are over-represented: about 3.5% of the library has one in this group of screens.

Screening C=CCOc1c(Br)cc(CNc2nccs2)cc1OC returned MT stabilize HCS inactive, RAM network inh inactive, bCat nuc transl inactive, BB579 growth dn inactive and HMGR II inh 14.
For COc1ccc(/C=N/n2cnnc2)cc1Cn1nc(C)c([N+](=O)[O-])c1C the results were MT stabilize HCS inactive, RAM network inh inactive, bCat nuc transl inactive and HMGR II inh 11.
Cc1ccc(C(=O)Nc2cccc(C(F)(F)F)c2)cc1NC(=O)c1csc(-c2ccncc2)n1 was read as bCat nuc transl 70.3.
Screening COc1ccc(CC(=O)NCC(=O)N/N=C(/C)c2ccco2)cc1 returned MT stabilize HCS inactive, RAM network inh inactive, bCat nuc transl inactive and HMGR II inh inactive.
Screening Cc1cc(C)cc(Nc2c3c(nc4ncnn24)CCC3)c1 returned MT stabilize HCS 12, RAM network inh inactive, bCat nuc transl inactive and HMGR II inh inactive.
Screening COc1cc(/C=N/NC(N)=O)ccc1OCC(=O)Nc1cc(C)c(C)cc1Br returned MT stabilize HCS inactive, RAM network inh inactive, bCat nuc transl inactive and HMGR II inh inactive.
For CCC(=O)Nc1ccccc1Sc1ncnc2scc(-c3ccccc3)c12 the results were MT stabilize HCS inactive, RAM network inh inactive, bCat nuc transl inactive, Yeast lifespan up 61.9, BB579 growth dn inactive and HMGR II inh inactive.
Cc1ccc(S(=O)(=O)N(CC(=O)Nc2ccccc2C(=O)O)c2ccccc2)cc1 was read as MT stabilize HCS inactive, RAM network inh 8.7, bCat nuc transl inactive and HMGR II inh inactive.
`COc1ccc(CCNC(=O)c2ccccc2Cl)cc1OC` gave MT stabilize HCS inactive, RAM network inh inactive, bCat nuc transl inactive and HMGR II inh 18.
For CCc1ccc2c(c1)C(c1ccc(N3CCOCC3)cc1)=NNC(c1ccncc1)=N2 the results were MT stabilize HCS inactive, RAM network inh inactive, bCat nuc transl inactive and HMGR II inh inactive.
Screening Clc1cccc(Cl)c1-c1noc(CN2CCOCC2)n1 returned bCat nuc transl inactive.
Screening CCC(=O)NC(=S)NNC(=O)c1ccc(O)cc1 returned MT stabilize HCS inactive, RAM network inh inactive, bCat nuc transl inactive and HMGR II inh inactive.
COc1ccc(CN2CCNC(=O)C2CC(=O)NCCc2c[nH]c3ccccc23)c(OC)c1 (stereo not drawn) was read as MT stabilize HCS inactive, RAM network inh inactive, bCat nuc transl inactive and HMGR II inh inactive.
Screening Cn1c(=O)c2c(O)c(Cc3ccccc3)c(=O)[nH]c2n(C)c1=O returned MT stabilize HCS inactive, RAM network inh inactive, bCat nuc transl inactive, Yeast lifespan up inactive, BB579 growth dn inactive and HMGR II inh inactive.
For CC(C)CCSc1nc(N2CCOCC2)c2c(c1C#N)CC(C)(C)OC2 the results were MT stabilize HCS inactive, RAM network inh 10, bCat nuc transl inactive, Yeast lifespan up inactive, BB579 growth dn inactive and HMGR II inh inactive.
O=C(NC(=O)c1cnccc1C(F)(F)F)Nc1ccccc1 was read as bCat nuc transl inactive.
`COc1ccc(CCNC(=O)CC2SC(N)=NC2=O)cc1OC` (stereo not drawn) gave MT stabilize HCS inactive, RAM network inh inactive, bCat nuc transl inactive and HMGR II inh inactive.
Screening CC(C)=CCCC(C)CN1CCC(N2CCC(C(=O)NC(C)C)CC2)CC1 (stereo not drawn) returned MT stabilize HCS inactive, RAM network inh inactive, bCat nuc transl inactive and HMGR II inh inactive.
CCOC(=O)Cc1c(C)nc2c(-c3ccccc3)c[nH]n2c1=O was read as MT stabilize HCS 18.7, RAM network inh inactive, bCat nuc transl inactive, Yeast lifespan up inactive, BB579 growth dn inactive and HMGR II inh inactive.
For COCCNC(=S)N1CCc2cc(OC)c(OC)cc2C1COc1ccc(F)cc1 (stereo not drawn) the results were MT stabilize HCS inactive, RAM network inh 8.8, bCat nuc transl inactive and HMGR II inh inactive.
For Cc1cc(CN(C)Cc2cn(C)nc2-c2ccc(Oc3ccccc3)cc2)on1 the results were bCat nuc transl inactive.
For Cc1ccc(C(=O)/C=C/c2ccc(Br)cc2)o1 the results were MT stabilize HCS inactive, RAM network inh inactive, bCat nuc transl inactive, Yeast lifespan up inactive, BB579 growth dn inactive and HMGR II inh inactive.
CCCCN(C)S(=O)(=O)c1cc(Br)cc2c1N(C(=O)C1CC1)CC2 was read as MT stabilize HCS inactive, RAM network inh 9.2, bCat nuc transl inactive, Yeast lifespan up inactive, BB579 growth dn inactive and HMGR II inh inactive.
CNS(=O)(=O)c1ccc(NS(=O)(=O)c2ccccc2F)cc1 was read as MT stabilize HCS inactive, RAM network inh inactive, bCat nuc transl inactive and HMGR II inh inactive.
`Cc1cc(NS(=O)(=O)c2ccc(NC(=O)c3cc4c(=O)n5ccccc5nc4s3)cc2)nc(C)n1` gave MT stabilize HCS inactive, RAM network inh 9.0, bCat nuc transl inactive and HMGR II inh inactive.
`Cc1cc(C)n(-c2nc3c(c(=O)[nH]c(=O)n3C)n2CCc2ccccc2)n1` gave MT stabilize HCS 40.9, RAM network inh inactive, bCat nuc transl inactive, Yeast lifespan up inactive, BB579 growth dn inactive and HMGR II inh inactive.
Screening COc1ccc(CCNC(=O)c2cnn3c(C(F)F)cc(C)nc23)cc1OC returned MT stabilize HCS inactive, RAM network inh inactive, Yeast lifespan up inactive, BB579 growth dn 51 and HMGR II inh inactive.
`COc1ccc(N=C2SC(C(=O)Nc3ccc4c(c3)OCO4)CC(=O)N2C)cc1` (stereo not drawn) gave MT stabilize HCS inactive, RAM network inh inactive, bCat nuc transl inactive, Yeast lifespan up inactive, BB579 growth dn inactive and HMGR II inh inactive.
For Cc1ccc(NC(=O)ON=C2CCCC2)cc1 the results were MT stabilize HCS inactive, RAM network inh inactive, bCat nuc transl inactive, Yeast lifespan up inactive, BB579 growth dn 95 and HMGR II inh inactive.
`COc1ccc(/C=N/NC(=O)c2cccnc2)cc1COc1ccc(NC(C)=O)cc1` gave bCat nuc transl inactive.
Screening O=[N+]([O-])c1ccccc1N/N=C1\CC2CC=CC12 (stereo not drawn) returned MT stabilize HCS inactive, RAM network inh inactive, bCat nuc transl inactive and HMGR II inh inactive.
O=C(CSc1nc(-c2ccco2)cc(C(F)(F)F)n1)Nc1ccccc1C(F)(F)F was read as MT stabilize HCS inactive, RAM network inh inactive, bCat nuc transl inactive, BB579 growth dn inactive and HMGR II inh inactive.

Compound activity deposited in PubChem by several laboratories.
